ChEMBL document CHEMBL1667760, “Synthesis and biological evaluation of 3,5-diaryl isoxazoline/isoxazole linked 2,3-dihydroquinazolinone hybrids as anticancer agents” (2011)
Structures can show the parent of a compound that is named as a salt. The source made the active and inactive calls. The calls are words filed in the database; no cut-off is given here.

Legend:
[1] = tested on: KB; assay: Cytotoxicity against human KB cells after 48 hrs by sulforhodamine B assay; assay type: functional
Procedure, shortened: (§1)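 Cells were grown in RPMI 1640 with 10% FBS and 2 mM L-glutamine, plated at densities set by doubling time, and pre-incubated 24 h at 37 °C, 5% CO2. Drugs were tested at 0.1, 1, 10 and 100 µM in triplicate wells for 48 h continuous exposure. Cells were fixed with 10% TCA (final) and stained with 0.4% SRB. A540 was read against a 690 nm reference, and percent growth was calculated relative to control. Experiments were repeated three times.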

[2] = tested on: OVCAR-8; assay: Cytotoxicity against human OVCAR8 cells after 48 hrs by sulforhodamine B assay; assay type: functional; details: OVCAR-8, 48 h, read-out: GI50
Procedure, shortened: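 Run by the NCI 60-cell-line screen. A one-dose pre-test was done first, followed by the main test over a 5-log dose range (10^-4 to 10^-8 M). Results are reported as log molar GI50 (50% net growth inhibition), TGI (total growth inhibition) and LC50 (50% net cell death), with mean-graph midpoints across all lines.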

[3] = tested on: A549; assay: Cytotoxicity against human A549 cells after 48 hrs by sulforhodamine B assay; assay type: functional; details: A549, 48 h, read-out: GI50; procedure, shortened: as §1
[4] = tested on: PC-3; assay: Cytotoxicity against human PC3 cells after 48 hrs by sulforhodamine B assay; assay type: functional; details: PC-3, 48 h, read-out: GI50; procedure, shortened: as §1
[5] = tested on: A2780; assay: Cytotoxicity against human A2780 cells after 48 hrs by sulforhodamine B assay; assay type: functional; details: A2780, 48 h; procedure, shortened: as §1
[6] = tested on: MCF7; assay: Cell cycle arrest in human MCF7 cells assessed as accumulation at G1 phase at 5 uM after 24 hrs using propidium iodide staining by flow cytometry relative to control; assay type: functional
Procedure, shortened: (§2)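 MCF-7 cells were seeded at 5×10^5 per 60 mm dish and grown 24 h. They were then exposed to 5 uM compound for a further 24 h, with untreated control cells alongside. Cells were trypsinised, fixed in ice-cold 70% ethanol (4 °C, 30 min), treated with 1 mg/ml RNase A (37 °C, 30 min) and stained with propidium iodide/citrate/Triton solution. DNA content was read by flow cytometry on 20,000 events.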

[7] = tested on: MCF7; assay: Cell cycle arrest in human MCF7 cells assessed as accumulation at S phase at 5 uM after 24 hrs using propidium iodide staining by flow cytometry relative to control; assay type: functional; procedure, shortened: as §2
[8] = tested on: MCF7; assay: Cell cycle arrest in human MCF7 cells assessed as accumulation at G2/M phase at 5 uM after 24 hrs using propidium iodide staining by flow cytometry relative to control; assay type: functional; procedure, shortened: as §2
[9] = tested on: MCF7; assay: Cell cycle arrest in human MCF7 cells assessed as accumulation at G0 phase at 5 uM after 24 hrs using propidium iodide staining by flow cytometry relative to control; assay type: functional; procedure, shortened: as §2
[10] = tested on: MCF7; assay: Reduction of cyclin A expression in human MCF7 cells at 5 uM after 24 hrs by Western blotting; assay type: functional, cell-based
Procedure, shortened: (§3)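 MCF-7 cells, kept in DMEM with 10% fetal calf serum at 37 °C under 5% CO2, treated 24 h. Lysis in ice-cold RIPA with protease inhibitors; Bradford quantitation; 30 µg protein per lane on 12% SDS-PAGE, then PVDF. Primary antibodies (1:500) at 4 °C overnight; HRP secondary (1:2000); chemiluminescence detection; β-actin loading control.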

[11] = tested on: MCF7; assay: Induction of apoptosis in human MCF7 cells assessed as increase of cleaved PARP level at 5 uM after 24 hrs by Western blotting; assay type: functional, cell-based; procedure, shortened: as §3
[12] = molecular target: Tubulin (Homo sapiens) (UniProt P68371+Q9H4B7+P0DPH7+P68366+Q13509+Q71U36+P04350+Q3ZCM7+P07437+P68363+Q9BQE3+Q6PEY2+Q13885+Q9BVA1+Q9BUF5); details: MCF7, 2.5 uM
[13] = tested on: MCF7; assay: Induction of apoptosis in human MCF7 cells assessed as nuclear fragmentation at 2.5 uM after 48 hrs by DAPI staining; assay type: functional, cell-based
Procedure, shortened: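 MCF-7 cells grown on glass coverslips and incubated 48 h with or without compound. Fixed in 3% paraformaldehyde/0.02% glutaraldehyde in PBS, stained with DAPI, and nuclear morphology examined by fluorescence microscopy.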

inhibition [12]	SMILES	GI50 [1]	GI50 [2]	GI50 [3]	GI50 [4]	GI50 [5]	Activity [6]	Activity [7]	Activity [8]	Activity [9]	Activity [10]	Activity [11]	Activity [13]
–	COc1cc(C2NC(=O)c3ccccc3N2)ccc1OCCCOc1cc(C2CC(c3cc(OC)c(OC)c(OC)c3)=NO2)ccc1OC (stereo unspecified)	28000 nM	170 nM	170 nM	2500 nM	26000 nM	–	–	–	–	–	–	–
–	COc1cc(C2NC(=O)c3ccccc3N2)ccc1OCCCCCBr (stereo unspecified)	–	–	–	–	–	69%	12.75%	16.64%	1.61%	–	–	–
–	COc1ccc(/C=C\c2cc(OC)c(OC)c(OC)c2)cc1O [COMBRETASTATIN A4]	–	–	–	–	–	16.05%	15.92%	65.5%	2.53%	Active	Active	–
–	COc1cc(C2NC(=O)c3ccccc3N2)ccc1OCCCCOc1c(OC)cc(C2=NOC(c3cc(OC)c(OC)c(OC)c3)C2)cc1OC (stereo unspecified)	21000 nM	300 nM	14000 nM	460 nM	> 100000 nM	–	–	–	–	–	–	–
Active	COC(=O)Nc1nc2cc(C(=O)c3cccs3)ccc2[nH]1	–	–	–	–	–	–	–	–	–	–	–	Active
–	COc1ccc(-c2cc(-c3cc(OC)c(OC)c(OC)c3)on2)cc1OCCCCOc1cc(C2NC(=O)c3ccccc3N2)ccc1OC (stereo unspecified)	> 100000 nM	150 nM	> 100000 nM	2100 nM	> 100000 nM	–	–	–	–	–	–	–
–	COc1cc(C2=NOC(c3cc(OC)c(OC)c(OC)c3)C2)cc(OC)c1O (stereo unspecified)	–	–	–	–	–	44.54%	20.6%	34.36%	0.5%	–	–	–
–	COc1cc(C2NC(=O)c3ccccc3N2)ccc1OCCCCOc1cc(C2CC(c3cc(OC)c(OC)c(OC)c3)=NO2)ccc1OC (stereo unspecified)	30000 nM	180 nM	150 nM	2800 nM	22000 nM	–	–	–	–	–	–	–
–	COc1cc(C2NC(=O)c3ccccc3N2)ccc1OCCCCCOc1cc(C2CC(c3cc(OC)c(OC)c(OC)c3)=NO2)ccc1OC (stereo unspecified)	27000 nM	140 nM	160 nM	2400 nM	> 100000 nM	–	–	–	–	–	–	–
–	COc1ccc(C2NC(=O)c3ccccc3N2)cc1OCCCCOc1c(OC)cc(-c2cc(-c3cc(OC)c(OC)c(OC)c3)no2)cc1OC (stereo unspecified)	26000 nM	25000 nM	180 nM	2000 nM	2000 nM	–	–	–	–	–	–	–
–	COc1cccc2c1C(=O)c1c(O)c3c(c(O)c1C2=O)C[C@@](O)(C(=O)CO)C[C@@H]3O[C@H]1C[C@H](N)[C@H](O)[C@H](C)O1 [DOXORUBICIN HYDROCHLORIDE]	190 nM	150 nM	130 nM	160 nM	180 nM	–	–	–	–	–	–	–
–	COc1cc(C2NC(=O)c3ccccc3N2)ccc1OCCCOc1c(OC)cc(C2=NOC(c3cc(OC)c(OC)c(OC)c3)C2)cc1OC (stereo unspecified)	22000 nM	280 nM	20000 nM	520 nM	> 100000 nM	–	–	–	–	–	–	–
